In PMC7781173 (Amino Acids, 2021):

Legend:
human C5 [1] = target: T1, human C5 (Homo sapiens, UniProt P01031); settings: ref Hoarty et al. [2015]; Ricardo et al. [2017]; cited from earlier work
C5 = settings: background statement, reference not given; cited from earlier work
human C5 [2] = target: T1, human C5; assay: Ex vivo human whole blood assay; assay type: cell-based; settings: summary statement
Procedure, shortened: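 Fresh blood from healthy volunteers, anticoagulated with lepirudin at 50 μg/mL. Pre-treated with test compound (1 nM to 1 μM) for 30 min at 37 °C, then stimulated with E. coli O111:B4 LPS at 200 ng/mL for 24 h at 37 °C. Centrifuged at 2000×g for 10 min at 4 °C; plasma C5a quantified by commercial ELISA. Concentration–response format.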

C5b = settings: prevents assembly of the MAC; ref Yee et al. [2015]; cited from earlier work
rodent C5 = settings: ref Hoarty et al. [2015]; Ricardo et al. [2017]; cited from earlier work

T1 sequence (P01031 19-673 limits assumed): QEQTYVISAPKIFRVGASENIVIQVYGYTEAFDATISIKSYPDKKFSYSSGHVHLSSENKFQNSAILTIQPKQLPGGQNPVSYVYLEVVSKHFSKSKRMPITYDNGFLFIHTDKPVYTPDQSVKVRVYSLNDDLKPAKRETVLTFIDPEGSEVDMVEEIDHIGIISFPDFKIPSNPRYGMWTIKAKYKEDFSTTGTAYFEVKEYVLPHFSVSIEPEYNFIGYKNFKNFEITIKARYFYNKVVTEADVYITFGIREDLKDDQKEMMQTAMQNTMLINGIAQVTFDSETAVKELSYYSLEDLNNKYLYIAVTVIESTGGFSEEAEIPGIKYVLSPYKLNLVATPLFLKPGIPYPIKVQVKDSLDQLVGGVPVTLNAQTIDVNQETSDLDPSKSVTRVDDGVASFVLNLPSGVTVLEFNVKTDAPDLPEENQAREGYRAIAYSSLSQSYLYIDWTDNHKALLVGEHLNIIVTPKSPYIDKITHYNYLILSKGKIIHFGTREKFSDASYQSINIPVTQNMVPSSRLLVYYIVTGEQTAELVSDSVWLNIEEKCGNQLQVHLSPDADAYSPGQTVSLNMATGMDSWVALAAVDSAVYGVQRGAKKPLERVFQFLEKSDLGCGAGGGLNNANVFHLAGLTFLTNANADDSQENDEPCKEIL
T1 sequence (P01031 678-1676 limits assumed): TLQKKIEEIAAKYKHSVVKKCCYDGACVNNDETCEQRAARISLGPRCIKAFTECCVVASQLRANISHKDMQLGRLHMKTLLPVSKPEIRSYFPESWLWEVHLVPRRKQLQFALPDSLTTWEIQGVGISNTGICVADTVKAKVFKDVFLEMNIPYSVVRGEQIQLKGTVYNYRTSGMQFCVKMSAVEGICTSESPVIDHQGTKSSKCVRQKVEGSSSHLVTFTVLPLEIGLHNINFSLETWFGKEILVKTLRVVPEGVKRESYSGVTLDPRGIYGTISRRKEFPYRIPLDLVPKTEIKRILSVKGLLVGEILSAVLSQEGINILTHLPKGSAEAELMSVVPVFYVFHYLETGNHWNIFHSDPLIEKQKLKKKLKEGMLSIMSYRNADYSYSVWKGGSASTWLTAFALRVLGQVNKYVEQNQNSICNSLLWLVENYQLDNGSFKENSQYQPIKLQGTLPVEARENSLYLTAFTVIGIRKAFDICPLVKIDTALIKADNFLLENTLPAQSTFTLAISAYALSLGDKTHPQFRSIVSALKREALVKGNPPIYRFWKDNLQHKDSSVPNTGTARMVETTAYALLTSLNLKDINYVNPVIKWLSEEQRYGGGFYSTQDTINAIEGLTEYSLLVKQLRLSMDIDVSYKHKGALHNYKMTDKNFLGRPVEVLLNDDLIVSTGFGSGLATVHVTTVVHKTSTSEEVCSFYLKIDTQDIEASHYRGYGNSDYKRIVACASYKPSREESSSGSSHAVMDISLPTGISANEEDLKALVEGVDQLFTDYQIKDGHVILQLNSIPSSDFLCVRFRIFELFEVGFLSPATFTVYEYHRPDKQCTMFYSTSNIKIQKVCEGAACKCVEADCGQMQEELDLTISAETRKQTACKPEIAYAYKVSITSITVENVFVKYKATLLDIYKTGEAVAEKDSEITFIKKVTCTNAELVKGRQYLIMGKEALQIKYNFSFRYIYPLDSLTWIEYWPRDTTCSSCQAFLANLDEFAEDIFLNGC

## zilucoplan
Human C5 [1]
  human C5 cleavage: does bind and inhibit human C5 cleavage
C5
  C5 cleavage: inhibit C5 cleavage
Human C5 [2]
  LPS-induced C5a production from human blood: blocks LPS-induced C5a production
C5b
  binding to C5b; C5b binding to C6: binds to C5b, thereby competitively inhibiting C5b binding to C6
Rodent C5
  rodent C5 cleavage: little to no effect
